Laboratory results as given in ChEMBL document CHEMBL1152633, “Synthesis and biological evaluation of flavan-3-ol derivatives as positive modulators of GABAA receptors” (Bioorg Med Chem, 2009).
pEC50: −log10 of the molar value.

Key:
[1] = biological target: T1, GABA-A receptor; alpha-1/beta-2/gamma-2 (Homo sapiens) (UniProt P14867+P47870+P18507); test: Modulatory activity at human GABAA alpha-1-beta-2-gamma-2L receptor expressed in Xenopus laevis oocytes assessed as potentiation of GABA EC5-induced currents at 30 uM by two-electrode voltage clamp assay; format: cell-based; conditions: Oocyte
Method in brief: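 Stage V–VI oocytes were injected with 2–3 ng cRNA (α:β:γ 1:1:2) and kept 3–4 days at 16 °C in ND96 with pyruvate, theophylline and gentamycin. Two-electrode voltage clamp was run in ND96 at pH 7.5 with 3 M KCl electrodes. Test drug was co-applied with GABA EC5, with a 5–10 min washout between applications. Currents were normalised to a reference modulator at the same concentration on the same cell (n ≤ 5).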

[2] = biological target: T2, GABA-A receptor; alpha-1/beta-2/gamma-2 (Homo sapiens, UniProt P14867+P18507+P47870); test: Modulatory activity at human GABAA alpha-1-beta-2-gamma-2L receptor expressed in Xenopus laevis oocytes assessed as potentiation of GABA EC5-induced currents by two-electrode voltage clamp assay; format: cell-based, Oocyte
T2 sequence (P14867 whole entry): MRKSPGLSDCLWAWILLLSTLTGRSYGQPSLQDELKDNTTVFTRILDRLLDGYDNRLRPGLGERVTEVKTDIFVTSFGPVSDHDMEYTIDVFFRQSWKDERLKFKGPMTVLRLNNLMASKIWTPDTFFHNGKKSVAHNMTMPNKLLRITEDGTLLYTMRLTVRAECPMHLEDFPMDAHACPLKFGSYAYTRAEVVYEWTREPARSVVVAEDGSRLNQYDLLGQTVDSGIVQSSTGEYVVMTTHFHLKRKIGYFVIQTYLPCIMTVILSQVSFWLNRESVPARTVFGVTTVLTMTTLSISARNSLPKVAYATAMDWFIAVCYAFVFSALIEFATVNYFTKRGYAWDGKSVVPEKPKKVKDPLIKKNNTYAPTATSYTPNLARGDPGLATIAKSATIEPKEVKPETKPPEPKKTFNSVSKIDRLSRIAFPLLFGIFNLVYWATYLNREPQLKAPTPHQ
T2 sequence (P47870 whole entry): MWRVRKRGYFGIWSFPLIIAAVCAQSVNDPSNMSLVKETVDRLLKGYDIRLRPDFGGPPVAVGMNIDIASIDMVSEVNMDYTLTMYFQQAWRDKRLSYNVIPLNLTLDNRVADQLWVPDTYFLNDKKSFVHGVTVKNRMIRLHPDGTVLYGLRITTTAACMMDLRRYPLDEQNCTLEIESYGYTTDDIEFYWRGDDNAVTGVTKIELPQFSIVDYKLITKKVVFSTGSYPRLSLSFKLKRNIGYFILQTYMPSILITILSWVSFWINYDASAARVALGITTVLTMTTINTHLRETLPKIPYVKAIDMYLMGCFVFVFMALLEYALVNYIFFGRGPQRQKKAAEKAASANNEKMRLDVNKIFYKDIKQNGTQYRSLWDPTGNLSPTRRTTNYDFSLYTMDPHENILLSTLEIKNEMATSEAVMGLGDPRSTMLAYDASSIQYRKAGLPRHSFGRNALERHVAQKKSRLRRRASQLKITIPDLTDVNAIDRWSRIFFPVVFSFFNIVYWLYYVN
T2 sequence (P18507 whole entry): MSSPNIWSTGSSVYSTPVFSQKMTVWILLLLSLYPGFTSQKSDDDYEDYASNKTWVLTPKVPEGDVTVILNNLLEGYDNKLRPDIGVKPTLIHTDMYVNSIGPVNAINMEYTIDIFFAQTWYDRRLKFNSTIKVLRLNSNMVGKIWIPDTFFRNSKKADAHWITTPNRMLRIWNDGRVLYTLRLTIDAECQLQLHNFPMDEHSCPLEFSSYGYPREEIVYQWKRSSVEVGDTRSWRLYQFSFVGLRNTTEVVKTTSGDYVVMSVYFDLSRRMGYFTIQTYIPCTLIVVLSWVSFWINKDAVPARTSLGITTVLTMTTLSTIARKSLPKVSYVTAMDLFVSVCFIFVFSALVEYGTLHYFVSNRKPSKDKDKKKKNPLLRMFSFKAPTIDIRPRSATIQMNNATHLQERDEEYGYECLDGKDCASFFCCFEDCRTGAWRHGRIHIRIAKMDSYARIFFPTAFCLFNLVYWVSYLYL
Method in brief: (§1)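 Oocytes were injected with cRNA (α:β:γ 1:1:2) and incubated 3–4 days at 16 °C in ND96. TEVC was run in ND96 at pH 7.5, co-applying the drug at a range of concentrations with GABA EC5, with a 5–10 min washout between applications. Potentiation = (Idrug − IGABA) × 100/IGABA. Data are mean ± SEM, n ≥ 8, from at least two oocyte batches.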

[3] = biological target: T1, GABA-A receptor; alpha-1/beta-2/gamma-2 (Homo sapiens); test: Modulatory activity at human GABAA alpha-1-beta-2-gamma-2L receptor expressed in Xenopus laevis oocytes assessed as potentiation of GABA EC5-induced currents at 30 uM by two-electrode voltage clamp assay relative to untreated control; format: cell-based; conditions: Oocyte; method in brief: as §1
[4] = biological target: T1, GABA-A receptor; alpha-1/beta-2/gamma-2 (Homo sapiens); test: Modulatory activity at human GABAA alpha-1-beta-2-gamma-2L receptor expressed in Xenopus laevis oocytes assessed as potentiation of GABA EC5-induced currents at 50 uM by two-electrode voltage clamp assay relative to untreated control; format: cell-based; conditions: Oocyte; method in brief: as §1

SMILES | Activity [1] [%] | other results
COc1ccc([C@@H]2Oc3cc(OCc4ccccc4)ccc3C[C@H]2OC(C)=O)cc1OC | < 50 | –
CC(=O)O[C@H]1Cc2ccccc2O[C@H]1c1ccc(OCc2ccccc2)cc1 | < 50 | –
COc1ccc([C@@H]2Oc3cc(O)ccc3C[C@H]2OC(C)=O)cc1 | > 50 | fold change (FC) [4]: 10.5
COc1ccc([C@H]2Oc3ccccc3C[C@H]2O)cc1 | < 50 | –
COc1ccc([C@H]2Oc3cc(OCc4ccccc4)ccc3C[C@@H]2OC(C)=O)cc1OC | < 50 | –
COc1ccc([C@H]2Oc3ccc(OC)cc3C[C@H]2OC(C)=O)cc1 | < 50 | –
COc1ccc([C@H]2Oc3cc(O)ccc3C[C@@H]2OC(C)=O)cc1OC | < 50 | –
COc1ccc([C@@H]2Oc3ccc(C)cc3C[C@H]2OC(C)=O)cc1OC | > 50 | –
COc1ccc([C@@H]2Oc3ccccc3C[C@@H]2OC(C)=O)cc1OC | < 50 | –
CC(=O)O[C@H]1Cc2ccccc2O[C@@H]1c1ccc(O)cc1 | < 50 | –
COc1ccc([C@H]2Oc3cc(OCc4ccccc4)ccc3C[C@H]2OC(C)=O)cc1 | < 50 | –
COc1ccc([C@@H]2Oc3cc(O)ccc3C[C@@H]2OC(C)=O)cc1 | < 50 | –
COc1ccc([C@H]2Oc3ccc(C)cc3C[C@@H]2OC(C)=O)cc1OC | < 50 | –

Continued, in another order:

Activity [1] [%] | SMILES | other results
< 50 | CC(=O)O[C@H]1Cc2ccccc2O[C@@H]1c1ccc(OCc2ccccc2)cc1 | –
< 50 | COc1ccc([C@@H]2Oc3ccccc3C[C@H]2O)cc1 | –
< 50 | CC(=O)O[C@H]1Cc2ccccc2O[C@H]1c1ccc(O)cc1 | –
> 50 | COc1ccc([C@@H]2Oc3ccccc3C[C@H]2OC(C)=O)cc1OC | pEC50 [2]: 5.18; fold change (FC) [3]: 14.7
> 50 | CC(=O)O[C@@H]1Cc2ccccc2O[C@H]1c1ccc2c(c1)OCO2 | –
> 50 | COc1cc([C@@H]2Oc3ccccc3C[C@H]2OC(C)=O)cc(Br)c1OC | –
< 50 | COc1ccc([C@@H]2Oc3cc(OCc4ccccc4)ccc3C[C@H]2OC(C)=O)cc1 | –
700 | COc1ccc([C@@H]2Oc3ccccc3C[C@H]2OC(C)=O)cc1 | fold change (FC) [4]: 8.5; pEC50 [2]: 4.86
< 50 | COc1ccc([C@H]2Oc3ccccc3C[C@H]2OC(C)=O)cc1 | –
< 50 | COc1ccc([C@@H]2Oc3ccccc3C[C@@H]2OC(C)=O)cc1 | –
> 50 | COc1ccc([C@H]2Oc3ccccc3C[C@@H]2OC(C)=O)cc1OC | –
> 50 | COc1ccc([C@@H]2Oc3cc(O)ccc3C[C@H]2OC(C)=O)cc1OC | pEC50 [2]: 4.92; fold change (FC) [3]: 12
> 50 | COc1ccc([C@@H]2Oc3ccc(OC)cc3C[C@H]2OC(C)=O)cc1 | pEC50 [2]: 4.83
> 50 | CC(=O)O[C@H]1Cc2ccccc2O[C@@H]1c1ccc2c(c1)OCO2 | –
> 50 | COc1ccc([C@H]2Oc3ccccc3C[C@@H]2OC(C)=O)cc1 | –
